Experimental data from ChEMBL document CHEMBL1136789, “Synthesis and biological evaluation of new 2-(4,5-dihydro-1H-imidazol-2-yl)-3,4-dihydro-2H-1,4-benzoxazine derivatives” (J Med Chem, 2003).

What was measured:
[1] = test system: Rattus norvegicus; test: Effect at (25 mg/kg, ip) on heart rate in anesthetized spontaneously hypertensive rats; format: functional
Method in brief: (§1)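 Adult male SHR anaesthetised with sodium pentobarbital 50 mg/kg ip, left carotid catheter filled with heparinised saline. BP and HR (HR from pulse pressure) stabilised ≥40 min before a single ip dose, n=6/group. Vehicle 0.5% carboxymethylcellulose in water, 2.5 mL/kg. Recorded over 90 min. Output is the maximal change in MAP (mmHg) and HR (bpm) from pre-dose baseline, also as %. Repeated-measures ANOVA with Dunnett's tests.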

[2] = In vitro alpha-2 adrenergic receptor binding affinity was determined on calf frontal cortex membrane preparation; format: tissue-based, Bos taurus
[3] = test system: Rattus norvegicus; test: Effect (25 mg/kg ip) on heart rate in anesthetized spontaneously hypertensive rats; format: functional; method in brief: as §1
[4] = test system: Rattus norvegicus; test: Effect after 25 mg/kg, po, on mean arterial blood pressure in conscious spontaneously hypertensive rats; format: functional
Method in brief: (§2)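 Studied conscious 24 h after surgery. Dosed by oral gavage after ≥40 min stabilisation, n=6/group. Vehicle 0.5% carboxymethylcellulose, 5 mL/kg. MAP and HR recorded over 24 h. Output is the maximal change from baseline (mmHg, bpm, %). Repeated-measures ANOVA with Dunnett's tests.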

[5] = test system: Rattus norvegicus; test: Effect after 25 mg/kg, po, on heart rate in conscious spontaneously hypertensive rats; format: functional; method in brief: as §2
[6] = biological target: T1, Alpha-1A adrenergic receptor (Bos taurus, UniProt P18130); test: In Vitro Alpha-1 adrenergic receptor binding affinity on calf frontal cortex membrane preparation; format: tissue-based
T1 sequence (P18130 whole entry): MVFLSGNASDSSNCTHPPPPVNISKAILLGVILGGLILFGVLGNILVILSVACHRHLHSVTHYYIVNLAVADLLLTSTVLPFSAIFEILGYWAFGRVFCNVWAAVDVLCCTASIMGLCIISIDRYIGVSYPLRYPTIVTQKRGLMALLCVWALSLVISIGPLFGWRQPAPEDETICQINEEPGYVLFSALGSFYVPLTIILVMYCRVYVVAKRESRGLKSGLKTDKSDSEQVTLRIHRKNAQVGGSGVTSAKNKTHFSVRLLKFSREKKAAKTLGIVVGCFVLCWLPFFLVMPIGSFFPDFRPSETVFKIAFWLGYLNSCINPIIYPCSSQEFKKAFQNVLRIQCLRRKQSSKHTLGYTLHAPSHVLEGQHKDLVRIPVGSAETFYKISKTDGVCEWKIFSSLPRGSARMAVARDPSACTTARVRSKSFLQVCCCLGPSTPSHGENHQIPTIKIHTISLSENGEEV
Method in brief: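 Calf frontal cortex membranes (0.5 mg protein/mL) incubated 40 min at 25 °C with 0.5 nM [3H]prazosin in 50 mM phosphate buffer with 10 mM MgCl2. Competitors at 10^-9 to 10^-4 M. Nonspecific binding set with 10 µM phentolamine. Stopped by rapid vacuum filtration through glass fibre filters, then washed three times with ice-cold buffer. Ki reported.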

[7] = test system: Rattus norvegicus; test: Effect (25 mg/kg ip) on mean arterial blood pressure in anesthetized spontaneously hypertensive rats; format: functional; method in brief: as §1

With `CN1CC(C2=NCCN2)Oc2ccccc21` (stereo not given) the “Max delta HR” value [1] was -148 beats min-1, the Ki [2] was 74 nM and the Variation [3] was -44%. For the same compound, the “Max delta MAP” value [4] was -65 mmHg, the Variation [4] was -36% and the “Max delta HR” value [5] was -97 beats min-1. For the same compound, the Variation [5] was -26%, the Ki [6] was 1100 nM and the “Max delta MAP” value [7] was -36 mmHg. The Variation [7] was -21%.
